Values after ≈ are worked out from the molar mass of the structure shown. Active and inactive are the calls of the source. The calls are words filed in the database; no cut-off is given here.
Experiments:
[1] = target: T1, Corticotropin-releasing factor receptor 1 (Rattus norvegicus, UniProt P35353); experiment: Displacement of [125I]Tyr-o-CRF from CRF1 receptor in rat frontal cortex homogenate by binding titration assay; format: tissue-based
T1 sequence (P35353 whole entry): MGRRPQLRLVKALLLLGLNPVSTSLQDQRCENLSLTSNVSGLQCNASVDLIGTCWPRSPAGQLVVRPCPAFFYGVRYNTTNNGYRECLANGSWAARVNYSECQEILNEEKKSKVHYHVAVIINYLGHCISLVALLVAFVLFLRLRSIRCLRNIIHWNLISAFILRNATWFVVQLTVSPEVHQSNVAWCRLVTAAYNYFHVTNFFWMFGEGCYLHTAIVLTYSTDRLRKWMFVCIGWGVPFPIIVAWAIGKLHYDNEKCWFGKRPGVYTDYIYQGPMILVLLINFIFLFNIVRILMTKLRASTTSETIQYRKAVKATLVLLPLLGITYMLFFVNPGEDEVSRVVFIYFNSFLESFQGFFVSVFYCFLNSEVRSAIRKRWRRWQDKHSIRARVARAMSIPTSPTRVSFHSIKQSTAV

[2] = Metabolic stability in human liver microsomes assessed as compound remaining at 3 uM after 10 mins by HPLC/UV/MS analysis; format: ADME, Microsome; details: read-out: Stability
[3] = Metabolic stability in rat liver microsomes assessed as compound remaining at 3 uM after 10 mins by HPLC/UV/MS analysis; format: ADME, Microsome; details: read-out: Stability
In short: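 Pooled human or rat liver microsomes (1 mg/mL protein) with 3 μM compound and 1.3 mM NADPH in 100 mM sodium phosphate pH 7.4 at 37 °C; final 0.015% DMSO, 0.985% acetonitrile; stopped at 0 and 10 min, percent remaining by LC/MS/MS.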

Rattus norvegicus [4] = experiment: Ex vivo receptor occupancy of CRF1 receptor in Sprague-Dawley rat brain parietal assessed as inhibition of [125I]sauvagine binding at 10 mg/kg, po after 90 mins by autoradiography; format: functional; details: 1.5 h
Rattus norvegicus [5] = experiment: Anxiolytic activity in Sprague-Dawley rat assessed as decrease in exit latency at 10 mg/kg, po after 60 mins by defensive withdrawal test; format: functional, organism-based; parameters: dose 10 mg/kg
[6] = Clearance in Sprague-Dawley rat at 2 mg/kg, iv after 0.17 to 24 hrs by LC/MS/MS analysis; format: ADME, organism-based; parameters: dose 2 mg/kg, route intravenous; details: in vivo
[7] = Volume of distribution at steady state in Sprague-Dawley rat at 2 mg/kg, iv after 0.17 to 24 hrs by LC/MS/MS analysis; format: ADME, organism-based; parameters: dose 2 mg/kg, route intravenous; details: in vivo, read-out: Vdss
In short: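 Sprague–Dawley rats (n = 3) dosed 2 mg/kg iv in PEG:ethanol 90:10 (v/v) at 1 mL/kg. Plasma stored at –20 °C and quantified by LC/MS/MS after acetonitrile precipitation with internal standard.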

[8] = Half life in Sprague-Dawley rat at 2 mg/kg, iv by LC/MS/MS analysis; format: ADME, organism-based; parameters: dose 2 mg/kg, route intravenous; details: in vivo
[9] = AUC in Sprague-Dawley rat at 10 mg/kg, po dosed as aqueous suspension of 1% polysorbate 80 in 0.5% methylcellulose after 0.25 to 24 hrs by LC/MS/MS analysis; format: ADME, organism-based; parameters: time upper 24 hr, time lower 0.25 hr, dose 10 mg/kg, route oral; details: in vivo
[10] = Cmax in Sprague-Dawley rat at 10 mg/kg, po dosed as aqueous suspension of 1% polysorbate 80 in 0.5% methylcellulose after 2 to 4 hrs by LC/MS/MS analysis; format: ADME, organism-based; parameters: dose 10 mg/kg, route oral; details: in vivo
[11] = Oral bioavailability in Sprague-Dawley rat at 10 mg/kg dosed as aqueous suspension of 1% polysorbate 80 in 0.5% methylcellulose after 0.25 to 24 hrs by LC/MS/MS analysis; format: ADME, organism-based; details: in vivo
[12] = AUC in Sprague-Dawley rat at 10 mg/kg, po dosed as aqueous suspension of Labrafil M 1944CS/DMAC/polysorbate 80, 85:10:5 (v/v) after 0.25 to 24 hrs by LC/MS/MS analysis; format: ADME, organism-based; parameters: time 0.25-24 hr, dose 10 mg/kg, route oral; details: plasma
[13] = Cmax in Sprague-Dawley rat at 10 mg/kg, po dosed as aqueous suspension of Labrafil M 1944CS/DMAC/polysorbate 80, 85:10:5 (v/v) after 2 to 4 hrs by LC/MS/MS analysis; format: ADME, organism-based; parameters: dose 10 mg/kg, route oral; details: in vivo
[14] = Oral bioavailability in Sprague-Dawley rat at 10 mg/kg dosed as aqueous suspension of Labrafil M 1944CS/DMAC/polysorbate 80, 85:10:5 (v/v) after 0.25 to 24 hrs by LC/MS/MS analysis; format: ADME, organism-based; details: in vivo
[15] = Octanol-water partition coefficient, log D at pH 7.4; format: physicochemical
In short: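 Partitioning between octanol and water at pH 7.4.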

[16] = Aqueous solubility at pH 6.5; format: physicochemical
[17] = Aqueous solubility at pH 1; format: physicochemical
[18] = Dissociation constant, pKa by spectrophotometric titration method; format: physicochemical
In short: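 Spectrophotometric titration over pH 2–11 in varying acetonitrile/water mixtures, extrapolated to 0% cosolvent.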

[19] = Fraction unbound in human serum after 3 to 7 hrs by equilibrium dialysis; format: ADME, cell-free
In short: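 Human serum spiked with compound, equilibrium-dialysed against isotonic phosphate buffer for 3 or 7 h (depending on system) at 37 °C; both sides measured by LC/MS/MS, unbound fraction as buffer/serum concentration ratio.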

[20] = Metabolic stability in NADPH-fortified human liver microsomes assessed as parent compound remaining at 10 uM after 30 mins by HPLC/UV/MS analysis; format: ADME, Microsome; details: read-out: Stability
In short: (§1)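 Pooled rat or human liver microsomes 1 mg/mL, 10 μM substrate, 100 mM potassium phosphate pH 7.4, 37 °C, started with NADPH-regenerating system (1.3 mM NADP+, 3.3 mM glucose-6-phosphate, 3.3 mM MgCl2, 0.5 U/mL G6PDH); GSH 5 mM in trapping runs. Sampled 0 and 30 min, acetonitrile quench; abundance as UV peak area (330–340 nm) fraction of all drug-related components by HPLC/UV/MS.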

Liver microsomes [21] = experiment: Metabolic stability in NADPH-fortified human liver microsomes assessed as pyrazinone oxidation metabolite formation at 10 uM after 30 mins by HPLC/UV/MS analysis; format: ADME, Microsome; details: 0.5 h; in short: as §1
Liver microsomes [22] = experiment: Metabolic stability in NADPH-fortified human liver microsomes assessed as GSH adduct formation at 10 uM after 30 mins by HPLC/UV/MS analysis; format: ADME, Microsome; details: 0.5 h; in short: as §1
[23] = Metabolic stability in NADPH-fortified rat liver microsomes assessed as parent compound remaining at 10 uM after 30 mins by HPLC/UV/MS analysis; format: ADME, Microsome; details: read-out: Stability; in short: as §1
Liver microsomes [24] = experiment: Metabolic stability in NADPH-fortified rat liver microsomes assessed as pyrazinone oxidation metabolite formation at 10 uM after 30 mins by HPLC/UV/MS analysis; format: ADME, Microsome; details: 0.5 h; in short: as §1
Liver microsomes [25] = experiment: Metabolic stability in NADPH-fortified rat liver microsomes assessed as GSH adduct formation at 10 uM after 30 mins by HPLC/UV/MS analysis; format: ADME, Microsome; details: 0.5 h; in short: as §1

| SMILES | IC50 [1] [nM] | remaining at 10 min, 3 µM [2] [%] | remaining at 10 min, 3 µM [3] [%] | clearance [6] [mL/min/kg] | Vd [7] [L/kg] | half-life [8] [min] | AUC [12] [µM·h] | Cmax [13] [nM] | bioavailability [14] [%] | fraction unbound [19] | further results |
| --- | --- | --- | --- | --- | --- | --- | --- | --- | --- | --- | --- |
| CC[C@H](C1CC1)n1cc(Cl)nc(Nc2cc(C)c(OC)nc2C)c1=O | 0.28 | 51 | 5 |  |  |  |  |  |  |  |  |
| COC[C@@H](C)n1cc(Cl)nc(Nc2cc(C)c(OC(F)F)nc2C)c1=O | 1.6 | 87 | 66 |  |  |  |  |  |  |  |  |
| COCC(COC)Nc1nc(C)nc2c(-c3ccc(Cl)cc3Cl)c(C)nn12 |  |  |  |  |  |  |  |  |  |  | inhibition in vivo at 10 mg/kg (Rattus norvegicus [4]): 89%; Activity (Rattus norvegicus [5]): Active |
| Cc1cc(Nc2nc(Cl)cn([C@H](C)C3CC3)c2=O)c(C)nc1OC(F)F | 0.3 | 100 | 86 |  |  |  |  |  |  |  |  |
| CC[C@H](C1CC1)n1cc(Cl)nc(Nc2cc(C)c(OC(F)F)nc2C)c1=O | 0.21 | 100 | 56 |  |  |  |  |  |  |  |  |
| CC[C@H](C1CC1)n1cc(C#N)nc(Nc2cc(C)c(OC)nc2C)c1=O | 1.7 | 81 | 38 | 53 | 11 | 540 | 3 | 590 | 33 | 0.019 | AUC [9]: 0.24 µM·h; Cmax [10]: 50 nM; bioavailability [11]: 3%; logD [15]: 4.1; solubility [16]: 1 µg/mL (≈ 2.83 µM); solubility [17]: 23 µg/mL (≈ 65.1 µM); pKa [18]: < 2 |
| Cc1cc(Nc2nc(C#N)cn([C@H](C)C3CC3)c2=O)c(C)nc1OC(F)F | 0.82 | 100 | 89 | 36 | 11 | 432 | 9.9 | 1400 | 82 | 0.016 | AUC [9]: 4.6 µM·h; Cmax [10]: 560 nM; bioavailability [11]: 38%; remaining at 0.5 h, 10 µM [20]: 88%; Activity (Liver microsomes [21]): < 1%; Activity (Liver microsomes [22]): 7%; remaining at 0.5 h, 10 µM [23]: 80%; Activity (Liver microsomes [24]): < 1%; Activity (Liver microsomes [25]): 8% |
| COC[C@@H](C1CC1)n1cc(Cl)nc(Nc2cc(C)c(OC(F)F)nc2C)c1=O | 0.5 | 84 | 46 | 31 | 42 | 960 | 4.7 | 440 | 48 | 0.008 |  |
| COC[C@@H](C1CC1)n1cc(C#N)nc(Nc2cc(C)c(OC(F)F)nc2C)c1=O | 1.4 | 78 | 64 |  |  |  |  |  |  |  |  |
